For one data set, the target named is Acetylcholinesterase (Homo sapiens, UniProt P22303). As to the kind of experiment: In vitro inhibition of human erythrocyte Acetylcholinesterase.
The next data set has as its target Cholinesterase (Homo sapiens, UniProt P06276). As to the kind of experiment: In vitro inhibition of human serum Butyrylcholinesterase.
Data set [1] in a line: Compound was evaluated for equilibrium constant. Type of data set: ADME. The method in brief: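 Stopped-time carbamoylation assay with human erythrocyte AChE and inhibitor at five concentrations in pH 8.0 assay buffer at 37 °C. After a few minutes, residual ATCh hydrolysis was read at 412 nm against a parallel no-inhibitor control. Fit R = R0·exp(−kobs·t) + R∞ gave kobs; KC came from the slope/intercept ratio of double-reciprocal kobs versus [I] plots.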

Data set [2] in a line: Compound was evaluated for rate constant (K3). Type of data set: ADME.
A short description of data set [3]: Compound was evaluated for rate constant (K5). In kind it is ADME.

Here are results for 17 molecules from ChEMBL document CHEMBL1134674, “Acetylcholinesterase inhibitors: SAR and kinetic studies on omega-[N-methyl-N-(3-alkylcarbamoyloxyphenyl)methyl]aminoalkoxyaryl derivatives” (J Med Chem, 2001).

Cholinesterase, sequence (P06276 whole entry): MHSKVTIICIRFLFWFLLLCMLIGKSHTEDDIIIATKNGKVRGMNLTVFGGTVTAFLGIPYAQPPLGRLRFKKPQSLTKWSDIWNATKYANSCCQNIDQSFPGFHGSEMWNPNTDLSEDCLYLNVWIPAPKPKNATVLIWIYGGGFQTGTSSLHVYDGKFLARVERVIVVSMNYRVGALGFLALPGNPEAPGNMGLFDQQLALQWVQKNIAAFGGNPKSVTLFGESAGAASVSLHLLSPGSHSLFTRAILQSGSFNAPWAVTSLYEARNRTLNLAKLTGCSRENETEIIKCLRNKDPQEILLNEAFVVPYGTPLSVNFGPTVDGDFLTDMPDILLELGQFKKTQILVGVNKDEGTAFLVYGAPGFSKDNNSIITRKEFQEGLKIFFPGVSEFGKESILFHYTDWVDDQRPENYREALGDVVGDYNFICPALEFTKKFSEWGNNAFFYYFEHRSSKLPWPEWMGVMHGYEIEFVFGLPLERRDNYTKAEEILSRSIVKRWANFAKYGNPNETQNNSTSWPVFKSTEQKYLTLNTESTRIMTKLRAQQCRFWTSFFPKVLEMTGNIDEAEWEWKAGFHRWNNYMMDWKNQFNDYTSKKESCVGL
Acetylcholinesterase, sequence (P22303 whole entry): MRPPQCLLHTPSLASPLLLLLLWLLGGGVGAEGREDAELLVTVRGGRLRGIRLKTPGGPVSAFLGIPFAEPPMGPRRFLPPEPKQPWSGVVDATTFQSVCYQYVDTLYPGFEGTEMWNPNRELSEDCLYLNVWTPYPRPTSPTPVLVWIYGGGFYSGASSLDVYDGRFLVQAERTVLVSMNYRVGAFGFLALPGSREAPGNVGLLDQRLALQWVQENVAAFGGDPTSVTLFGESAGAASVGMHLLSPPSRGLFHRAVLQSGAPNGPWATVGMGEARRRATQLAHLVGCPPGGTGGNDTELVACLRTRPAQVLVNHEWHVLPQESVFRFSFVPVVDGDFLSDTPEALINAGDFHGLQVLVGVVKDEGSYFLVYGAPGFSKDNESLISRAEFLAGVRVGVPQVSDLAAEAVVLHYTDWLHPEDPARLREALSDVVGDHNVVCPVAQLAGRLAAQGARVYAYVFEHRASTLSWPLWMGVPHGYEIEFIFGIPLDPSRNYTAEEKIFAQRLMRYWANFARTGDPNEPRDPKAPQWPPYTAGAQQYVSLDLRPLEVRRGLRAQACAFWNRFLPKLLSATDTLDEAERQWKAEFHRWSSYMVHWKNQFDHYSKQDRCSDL

For the molecule `CNC(=O)Oc1cccc(CN(C)CCCOc2ccc(-c3ccccc3)cc2)c1`, the values for the IC50 against Acetylcholinesterase and on Cholinesterase were 54.6 nM and 42.6 nM, respectively.

Turning to `CNC(=O)Oc1cccc(CN(C)CCCCCCOc2ccc3c(=O)c4ccccc4oc3c2)c1`, the Kc in data set [1] was found to be 6.4 nM. In data set [2], this molecule showed a K3 of 2.3 min⁻¹. In data set [3], this molecule yielded a K5 of 0.77 h⁻¹. Further, the IC50 (commonly the concentration that gives 50% inhibition) against Acetylcholinesterase stood at 1.4 nM; against Cholinesterase, 13.9 nM.

As for `CN(CCCOc1ccc2c(=O)c3ccccc3oc2c1)Cc1cccc(OC(=O)NCCCCCCCCN2CCOCC2)c1`, the IC50 at Acetylcholinesterase worked out at 27.4 nM; against Cholinesterase, 3.9 nM.

On to `CN(CCCOc1ccc2c(=O)c3ccccc3oc2c1)Cc1cccc(OC(=O)NCCCCCCCCCN2CCOCC2)c1`, for which it took 29.3 nM to reach half-maximal inhibition on Acetylcholinesterase (IC50).

On to `CN(CCCOc1ccc2c(=O)c3ccccc3oc2c1)Cc1cccc(OC(=O)NCCCCCCCN2CCOCC2)c1`, for which the Kc in data set [1] was found to be 27.2 nM. The molecule further had a K3 in data set [2] of 0.11 min⁻¹. In addition, the results for the IC50 at Acetylcholinesterase and against Cholinesterase were 26.2 nM and 4.9 nM, respectively.

`CN(CCCOc1ccc2c(=O)c3ccccc3oc2c1)Cc1cccc(OC(=O)NCCCCCCN2CCOCC2)c1`: the 50% inhibitory concentration (IC50) on Acetylcholinesterase was found to be 21.1 nM; against Cholinesterase it was 7.5 nM.

Regarding `CNC(=O)Oc1cccc(CN(C)CCCOc2ccccc2)c1`, the IC50 amounted to 79.6 nM against Acetylcholinesterase and 24.8 nM at Cholinesterase.

As for `CNC(=O)Oc1ccc2c(c1)CN(CCCOc1ccc3c(=O)c4ccccc4oc3c1)CC2`, the IC50 was 12.4 nM at Acetylcholinesterase and 34.1 nM at Cholinesterase.

As to `CNC(=O)Oc1cccc(CN(C)CCCOc2ccc3ccccc3c2)c1`, the results for the IC50 on Acetylcholinesterase and at Cholinesterase were 82.6 nM and 205 nM, respectively.

Take `CNC(=O)Oc1cccc(CN(C)CCCCCCCCCOc2ccc3c(=O)c4ccccc4oc3c2)c1`: the IC50 stood at 11.7 nM against Acetylcholinesterase and 48.3 nM at Cholinesterase.

For `CNC(=O)Oc1cccc(CN(C)CCCCCCCOc2ccc3c(=O)c4ccccc4oc3c2)c1`, the IC50 at Acetylcholinesterase stood at 0.32 nM; against Cholinesterase, 16.5 nM.

Molecule `CNC(=O)Oc1cccc(CN(C)CCCOc2cccc(Cc3ccccc3)c2)c1` yielded an IC50 against Cholinesterase of 22.1 nM.

Turning to `CNC(=O)Oc1cccc(CN(C)CCCOc2ccc(C(=O)c3ccccc3)cc2)c1`, the values for the IC50 at Acetylcholinesterase and against Cholinesterase were 5.4 nM and 24.5 nM, respectively.

In the case of `CNC(=O)Oc1cccc(CN(C)CCCCCCCCCCOc2ccc3c(=O)c4ccccc4oc3c2)c1`, the IC50 at Acetylcholinesterase was found to be 21.8 nM; against Cholinesterase it was 31.6 nM.

Consider `CNC(=O)Oc1cccc(CN(C)CC#CCOc2ccc3c(=O)c4ccccc4oc3c2)c1`, for which the values for the IC50 on Acetylcholinesterase and against Cholinesterase were 210 nM and 529 nM, respectively.

With `CNC(=O)Oc1cccc(CN(C)CCCCCCCCOc2ccc3c(=O)c4ccccc4oc3c2)c1`, the IC50 at Acetylcholinesterase is 6.8 nM; against Cholinesterase it was 25.2 nM.

On to `CNC(=O)Oc1ccc2c(c1)[C@]1(C)CCN(C)[C@@H]1N2C` [PHYSOSTIGMINE], for which the Kc in data set [1] is reported as 33.5 nM. Further, the K3 in data set [2] is 0.41 min⁻¹. For the same molecule, the K5 in data set [3] came to 0.43 h⁻¹.
